A1 apoptosis 2 = A1 inhibitors via caspase activation, primary screen, cell-based, luminescence, HTS, two replicates | 24,000 tested, under 10 active | caspase activation, % (test concentration not listed) | MEF A1-2A-BIM cells, caspase-Glo luminescence, 3 h; percent of clofoctol response, DMSO zero; in the data active = caspase activation above about 5.9%
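system = A1-2A-BIM-expressing MEF cells | quantity = 2500 MEF cells/well | dosing = 50 nL compound per well, pinned | schedule = overnight cell settling, then 3 h compound exposure, 37 °C | signal = luminescence from DEVD-luciferin Caspase-Glo reagent, 1:1 in 50 mM HEPES, 1 h RT | read-out = Caspase-3/7 activation, seen as rise in luminescence signal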
INS-1E rescue = protection of INS-1E cells from cytokine death, primary screen, ATP luminescence, single point; INS-1E cytokine-induced death, 48 h; normalised: neutral wells 0, positive control 100; protection from cytokine-induced ATP loss, % at 10 µM; 0.1% of 20,000 active; AID 488910, 2010;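 active = mean replicate protection from cytokine-induced ATP loss at least 50% and at least 75% of replicates each reaching 50%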
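Material: INS-1E rat cells; Quantity: 8000 cells/well; Buffer or medium: phenol-red-free RPMI with 5% fetal bovine serum; Probe or stimulus: cytokine cocktail of IFN-γ, TNF-α and IL-1β; Compound dosing: single test concentration per compound, delivered by pin transfer; Incubation: 48 h co-treatment, 10 min post-lysis read; Signal: CellTiter-Glo luminescence.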
T cruzi HTS = inhibitors of intracellular Trypanosoma cruzi, primary screen, cell-based, plate reader, single point, set 2; 4.9% of 22,000 active; activity score (inhibition), % at 5.01 µM; intracellular Trypanosoma cruzi in host cells; in the data active = activity score above about 55%;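 also: parasites and compound incubated about four days before reading; 0% = median of neutral control wells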
Active calls of the source: *; nt = no result shown. Shown is part of a subset that was picked to be rich in hits.

SMILES | A1 apoptosis 2 | INS-1E rescue | T cruzi HTS
C[C@H](CO)N1C[C@H](C)[C@H](CN(C)Cc2ccc(C(=O)Nc3ccccc3N)cc2)Oc2ccc(NC(=O)Nc3ccc4c(c3)OCO4)cc2CC1=O | nt | 47.9 | 67.1*
O=C(CCCCCCC(=O)Nc1ccccc1O)N/N=C/c1ccc(Br)s1 | 0.5 | -4.7 | -2.4
C[C@H](CO)N1C[C@H](C)[C@H](CN(C)S(=O)(=O)c2ccccc2)Oc2ncc(-c3ccccc3)cc2C1=O | 1.7 | nt | 16.0
C[C@H]1CN([C@@H](C)CO)C(=O)Cc2cc(NS(=O)(=O)c3ccc(Cl)cc3)ccc2O[C@@H]1CN(C)Cc1ccncc1 | -0.5 | 13.7 | -26.7
C[C@H](CO)N1C[C@H](C)[C@H](CN(C)Cc2ccc(Oc3ccccc3)cc2)Oc2ccc(NC(=O)Cc3ccccc3)cc2CC1=O | 0.7 | -41.2 | 54.2
C[C@H]1CN([C@@H](C)CO)C(=O)Cc2cc(NC(=O)Nc3ccc(C(F)(F)F)cc3)ccc2O[C@@H]1CN(C)Cc1ccc(C(=O)O)cc1 | nt | 5.2 | -27.0
C[C@H](CO)N1C[C@H](C)[C@H](CN(C)Cc2ccc3c(c2)OCO3)Oc2ccc(NC(=O)CCCCCC(=O)Nc3ccccc3N)cc2C1=O | -0.8 | 4.0 | -17.8
CCOc1cc(/C=N/NC(=O)c2ccccn2)ccc1O | -1.3 | 3.1 | -5.5
C[C@H]1CN([C@@H](C)CO)C(=O)c2cccc(NC(=O)c3nc4ccccc4s3)c2O[C@@H]1CN(C)Cc1ccc(-c2ccccc2)cc1 | -1.3 | -18.1 | 72.9*
CC(C)(C)OC(=O)NC1(/C=N/NC(=O)c2ccccc2O)CCCC1 | nt | -31.1 | -15.8
C[C@@H]1CN([C@H](C)CO)C(=O)Cc2cc(NC(=O)Cc3ccccc3)ccc2O[C@@H]1CN(C)Cc1ccc(-c2ccccc2)cc1 | 0.9 | -61.7 | 71.8*
Cc1noc(C)c1S(=O)(=O)Nc1ccc2c(c1)CC(=O)N([C@@H](C)CO)C[C@@H](C)[C@H](CN(C)Cc1ccc(Cl)c(Cl)c1)O2 | -1.3 | nt | nt
O=C(CCCCCCC(=O)N/N=C/c1ccc(-n2ccnc2)cc1)NO | -0.8 | nt | nt
O=C(N/N=C/c1ccc(O)cc1)c1ccccc1O | -6.5 | -30.4 | -24.3
Cc1ccc(S(=O)(=O)N(C)C[C@H]2OCCCC[C@@H](C)Oc3ccc(NC(=O)Nc4ccc(C(F)(F)F)cc4)cc3C(=O)N([C@H](C)CO)C[C@@H]2C)cc1 | nt | -61.5 | 64.1*
C[C@@H]1CN([C@@H](C)CO)C(=O)Cc2cc(NC(=O)Nc3ccc4c(c3)OCO4)ccc2O[C@H]1CN(C)Cc1ccc2c(c1)OCO2 | 1.0 | nt | nt
C[C@H](CO)N1C[C@H](C)[C@H](CN(C)Cc2ccccc2)Oc2c(NC(=O)c3nc4ccccc4s3)cccc2C1=O | 0.5 | -26.5 | 49.4
C[C@@H]1CN([C@@H](C)CO)C(=O)c2cccc(NC(=O)c3cnccn3)c2O[C@H]1CN(C)Cc1ccc(C(F)(F)F)cc1 | -1.5 | -1.3 | 15.4
CCOc1cccc(/C=N/NC(=O)c2cccc(C(=O)NO)c2)c1OCC | -3.6 | 3.0 | -13.0
C[C@H](CO)N1C[C@H](C)[C@H](CN(C)Cc2ccc(Cl)c(Cl)c2)Oc2ccc(NC(=O)Nc3ccccc3)cc2CC1=O | 1.2 | -33.6 | 74.8*
C[C@H](CO)N1C[C@H](C)[C@H](CN(C)Cc2ccc(C(=O)Nc3ccccc3N)cc2)Oc2ccc(N(C)C)cc2CC1=O | nt | 65.2* | 59.0*
COc1ccc(O)c(/C=N/NC(=O)c2cccc(C(=O)NO)c2)c1 | -0.8 | -9.6 | -17.3
C[C@@H]1CN([C@H](C)CO)C(=O)Cc2cc(NS(=O)(=O)c3ccccc3)ccc2O[C@@H]1CN(C)Cc1ccc(Cl)c(Cl)c1 | -0.8 | -65.2 | 65.3*
O=C(CCCCC(=O)NN=C1CCCCCCC1)NO | 0.4 | 5.3 | 12.6
NC(=O)[C@H]1[C@@H]2C(=O)O[C@@H](c3ccccc3)[C@@H](c3ccccc3)N2[C@@H](c2ccc(O)cc2)[C@]12C(=O)Nc1ccc(C#CC3=CCCCC3)cc12 | -0.2 | nt | nt
SMILES | A1 apoptosis 2 | INS-1E rescue | T cruzi HTS
C[C@H](CO)N1C[C@H](C)[C@H](CN(C)Cc2ccc(C(F)(F)F)cc2)Oc2c(NC(=O)c3ccncc3)cccc2C1=O | -0.5 | -1.6 | 64.5*
COc1ccc2[nH]c(=O)[nH]c(=O)c2c1 | 0.3 | nt | nt
C[C@H]1CN([C@@H](C)CO)C(=O)Cc2cc(NC(=O)Cc3ccccc3)ccc2O[C@@H]1CN(C)Cc1ccccc1 | -0.8 | 0.4 | 50.7
C[C@@H]1CN([C@H](C)CO)C(=O)Cc2cc(NC(=O)Cc3cn(C)c4ccccc34)ccc2O[C@H]1CN(C)Cc1ccncc1 | -1.7 | 14.1 | -15.0
C[C@@H]1CCCCO[C@H](CN(C)S(=O)(=O)c2ccc(F)cc2)[C@@H](C)CN([C@H](C)CO)C(=O)c2cc(NC(=O)Nc3ccc(C(F)(F)F)cc3)ccc2O1 | 0.1 | -36.2 | 63.6*
O=C(N/N=C/c1ccc(S(=O)(=O)O)o1)c1ccccn1 | nt | -10.6 | -17.5
COc1cccc(-c2cnc3c(c2)C(=O)N([C@H](C)CO)C[C@H](C)[C@H](CN(C)C)O3)c1 | 0.9 | nt | 75.9*
O=C(NCc1ccccc1)C1=C[C@@H](c2cccs2)C[C@@H](OCc2ccc(CO)cc2)O1 | 0.7 | nt | nt
O=C(N/N=C/c1ccc(N2CCCC2)cc1)c1ccccn1 | -0.4 | -24.0 | -2.1
COc1ccc(S(=O)(=O)N(C)C[C@H]2Oc3c(NC(=O)c4nc5ccccc5s4)cccc3C(=O)N([C@@H](C)CO)C[C@@H]2C)cc1 | nt | -11.2 | 62.8*
C[C@@H]1CN([C@@H](C)CO)C(=O)c2cccc(NC(=O)Nc3ccccc3)c2O[C@H]1CN(C)Cc1ccc(Cl)c(Cl)c1 | nt | -32.2 | 58.9*
O=C(N/N=C/c1ccc(CO)o1)c1ccccn1 | nt | 3.9 | -28.4
C[C@H](CO)N1C[C@H](C)[C@H](CN(C)C(=O)Nc2ccc(F)cc2)Oc2ncc(C#Cc3ccc(C(F)(F)F)cc3)cc2C1=O | nt | nt | 87.7*
Cc1noc(C)c1S(=O)(=O)Nc1cccc2c1O[C@@H](CN(C)S(=O)(=O)c1ccccc1)[C@@H](C)CN([C@H](C)CO)C2=O | -1.3 | 10.2 | -19.1
C[C@H]1CN([C@@H](C)CO)C(=O)Cc2cc(NC(=O)Nc3cccc4ccccc34)ccc2O[C@H]1CN(C)CC1CCCCC1 | nt | -46.8 | 61.8*
